Experimental data taken from ChEMBL document CHEMBL2062497, “Syntheses and in vitro evaluation of decalinvesamicol analogues as potential imaging probes for vesicular acetylcholine transporter (VAChT)” (Bioorg Med Chem, 2012).

Tests used:
[1] = biological target: T1, Vesicular acetylcholine transporter (Rattus norvegicus, UniProt Q62666); experiment: Binding affinity to VAChT in rat cerebral membrane; format: cell membranes
T1 sequence (Q62666 whole entry): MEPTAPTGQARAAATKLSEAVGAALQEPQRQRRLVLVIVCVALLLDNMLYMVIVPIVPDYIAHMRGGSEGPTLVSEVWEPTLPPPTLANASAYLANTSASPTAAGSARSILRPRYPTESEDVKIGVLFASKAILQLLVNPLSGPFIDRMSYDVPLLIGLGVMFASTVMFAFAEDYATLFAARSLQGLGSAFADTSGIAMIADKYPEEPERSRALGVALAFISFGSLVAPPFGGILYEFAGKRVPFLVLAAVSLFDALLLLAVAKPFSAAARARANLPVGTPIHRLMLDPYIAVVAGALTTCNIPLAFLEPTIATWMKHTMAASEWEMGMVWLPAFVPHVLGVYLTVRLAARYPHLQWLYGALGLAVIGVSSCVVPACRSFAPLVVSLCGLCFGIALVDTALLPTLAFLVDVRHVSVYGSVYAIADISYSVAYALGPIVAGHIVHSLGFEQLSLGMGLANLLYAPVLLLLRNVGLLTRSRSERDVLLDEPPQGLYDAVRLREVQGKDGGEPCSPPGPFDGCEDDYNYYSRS

[2] = Displacement of [3H]DTG from sigma2 receptor in Sprague-Dawley rat liver membrane after 90 mins by liquid scintillation counting in presence of pentazocine; format: cell membranes
Outline: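 Sigma-2 assay: rat liver membranes (male Sprague-Dawley) with [3H]DTG (Kd 22.3 nM) plus pentazocine to mask sigma-1. Displacers at 1.0×10^-10–10^-5 M in 50 mM Tris-HCl pH 7.8, quadruplicate. Incubated 37 °C for 90 min, then filtered and scintillation counted. Three independent experiments; Ki via IC50/(1 + C/Kd).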

[3] = biological target: T1, Vesicular acetylcholine transporter; experiment: Displacement of (-)-[3H]vesamicol from VAChT in Sprague-Dawley rat cerebral membrane after 60 mins by liquid scintillation counting in presence of DTG
[4] = biological target: Sigma non-opioid intracellular receptor 1 (Rattus norvegicus, UniProt Q9R0C9); experiment: Displacement of (+)-[3H]pentazocine from sigma1 receptor in Sprague-Dawley rat cerebral membrane after 90 mins by liquid scintillation counting
Sigma non-opioid intracellular receptor 1, sequence (Q9R0C9 whole entry): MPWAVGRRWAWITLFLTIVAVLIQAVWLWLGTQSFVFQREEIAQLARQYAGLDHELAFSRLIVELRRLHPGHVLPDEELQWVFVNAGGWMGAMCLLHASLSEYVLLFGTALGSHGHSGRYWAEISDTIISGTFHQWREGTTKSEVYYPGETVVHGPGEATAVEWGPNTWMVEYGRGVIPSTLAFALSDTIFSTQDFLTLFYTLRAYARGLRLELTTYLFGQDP

[5] = biological target: T1, Vesicular acetylcholine transporter; experiment: Displacement of [125I]O-iodo-trans-decalinvesamicol from VAChT in Sprague-Dawley rat cerebral membrane after 1 hr by gamma counting
Outline: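 Male Sprague-Dawley cerebral membranes were incubated with 5 nM radioiodinated tracer and each ligand at 10^-10–10^-5 M in 50 mM Tris-HCl pH 7.8, quadruplicate. Nonspecific binding was taken with excess unlabelled ligand. Incubation was 37 °C for 1 h, then ice quench, PEI-soaked filter harvest and gamma counting.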

[6] = n-octanol-water partition coefficient, log P at 0.51 MBq after 5 mins by gamma counting; format: physicochemical
Outline: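 Tracer (0.51 MBq) partitioned between n-octanol and 0.1 M phosphate buffer pH 7.4 (n = 4). Vortexed 5 min at room temperature, then centrifuged 10 min at 2000g. Four samples per layer were gamma counted. logP = log10(octanol/aqueous radioactivity). Three independent experiments.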

[7] = biological target: T1, Vesicular acetylcholine transporter; experiment: Binding affinity to VAChT in Sprague-Dawley rat cerebral membrane after 1 hr by gamma counting in presence of haloperidol
Outline: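 Saturation binding of [¹²⁵I]-labelled radioligand (0.1–10 nM) to cerebral membranes from male 8-week Sprague-Dawley rats (sucrose homogenate, differential centrifugation), with 100 nM haloperidol masking σ receptors. Incubated in 50 mM Tris–HCl pH 7.8 for 1 h at 37 °C, in quadruplicate. Filtered and washed, then gamma counted. Specific binding is total minus nonspecific; Kd and Bmax come from the saturation curve and Scatchard plot.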

Brain = experiment: Drug uptake in Sprague-Dawley rat brain at 185 kBq, iv at 10 mins by gamma counting; format: ADME, organism-based; conditions: in vivo
Outline: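 Male Sprague-Dawley rats (8 weeks, 250–300 g, n = 4) got radioiodinated tracer, 185 kBq, by tail-vein injection. Sacrificed at 10 min. Whole brains were weighed and gamma counted, expressed as %ID/g.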

O[C@@H]1CCCCC1N1CCC(c2ccccc2[125I])CC1 (some centres not stated)
Kd [1]: 17.4 nM

OC1CCCCC1N1CCC(c2ccccc2)CC1 (configuration not stated)
Ki [2]: 86.7 nM

OC1C[C@@H]2CCCC[C@H]2CC1N1CCC(c2ccccc2I)CC1 (relative stereo)
Ki [3]: 20.5 nM | Ki [4]: 242 nM | Ki [2]: 119 nM | Ki [5]: 28.6 nM

OC1C[C@@H]2CCCC[C@H]2CC1N1CCC(c2ccccc2Br)CC1 (relative stereo)
Ki [3]: 13.8 nM | Ki [4]: 151 nM | Ki [2]: 138 nM | Ki [5]: 9.3 nM

OC1C[C@@H]2CCCC[C@H]2CC1N1CCC(c2ccccc2)CC1 (relative stereo)
Ki [4]: 74.1 nM | Ki [2]: 68.3 nM

OC1C[C@@H]2CCCC[C@H]2CC1N1CCC(c2ccccc2[125I])CC1 (relative stereo)
logP at 5 min [6]: 2.46 | Kd [7]: 1.73 nM | Drug uptake (Brain): 0.45 % ID/g

CC(C)=CCN1CC[C@]2(C)c3cc(O)ccc3C[C@H]1[C@H]2C [(+)-PENTAZOCINE]
Ki [5]: > 10000 nM

Cc1ccccc1NC(=N)Nc1ccccc1C [DITOLYLGUANIDINE]
Ki [2]: 31.7 nM | Ki [5]: 1130 nM

O=C(CCCN1CCC(O)(c2ccc(Cl)cc2)CC1)c1ccc(F)cc1 [HALOPERIDOL]
Ki [2]: 51.6 nM

O=C(c1ccc(F)cc1)C1CCN(CCn2c(=O)[nH]c3ccccc3c2=O)CC1 [KETANSERIN]
Ki [5]: > 10000 nM

NC[C@H](O)c1ccc(O)c(O)c1 [NOREPINEPHRINE]
Ki [5]: > 10000 nM

O=C(CCCN1CCC2(CC1)C(=O)NCN2c1ccccc1)c1ccc(F)cc1 [SPIPERONE]
Ki [5]: 1030 nM
